Yeast superoxide – lowers age-related superoxide in aged yeast cells; S. cerevisiae aged cells, superoxide DHE fluorescence; active compounds read low; 0.18% of 330,000 active; superoxide response (% of plate mean), % at 10 µM;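 active = superoxide response under a set limit, about three screen SD below normal, cut at about 65% in these data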;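 note: yeast aged for seven days with compound at 30 °C before DHE staining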
HIF activator – HIF pathway transcriptional activation | activation, % at 7.5 µM (by protocol) | U2OS HRE-luciferase reporter, luminescence; normalized: DMSO 0%, desferrioxamine 100% | 0.32% of 300,000 active;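 active = mean activation of at least 10% of the iron chelator positive control signal, with at least half of replicates also reaching 10%; inconclusive = mean and replicate majority disagree about reaching 10%; inactive = mean and most replicates under 10%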
V-ATPase pHluor – regulators of yeast V-ATPase proton transport. AID 504577. S. cerevisiae, pHLuorin cytosolic pH fluorescence. response, % at 10 µM. 0.37% of 350,000 active; in the data active = response mostly above about 7.3%, no sharp cut-off; inactive = mostly below about 5.4%; note: actives read high
T cruzi repl – T. cruzi replication inhibition | T. cruzi beta-gal in NIH3T3, luminescence, 90 h | inhibition, % (test concentration not listed) | 1.4% of 300,000 active | AID 1885;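 active = mean inhibition across valid replicates above about 55%, limit read from the data; inconclusive = mean below that limit but half or more replicates reach it; inactive = mean below it, under half of replicates reach it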;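 note: signal also drops with host cell toxicity which is not excluded here; higher percent means less beta-gal luminescence so fewer parasites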
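System – NIH/3T3 host cells with β-galactosidase reporter T. cruzi · Doses – single 50 nL compound addition per well in DMSO · Reagent – 5000 T. cruzi trypomastigotes/well · Medium – Low-serum DMEM with 2% FBS · Timing – ≥90 h infection period, 3 h prior cell attachment · Evaluation – parasite load inhibition, % · Technique – GalScreen luminescence, 60 min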
AI-2 QS mod – modulates the Vibrio harveyi AI-2 quorum sensing system; Vibrio harveyi JMH597 AI-2 luminescence/OD600 ratio, 9 h; active compounds read low; strain lacks LuxN and CqsS sensors; 0 = neutral-control median; activity change, % at 7.5 µM; 0.4% of 300,000 active; in the data active = activity change below about -75%, passing the limit was not always enough; inconclusive = no clear call, values can overlap the other calls;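 note: luminescence divided by OD600 gain over 9 h not by final OD600 alone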
NRP1-CendR mod – modulators of CendR peptide binding to human neuropilin-1; O14786; FAM-RPARPAR peptide binding to NRP-1, fluorescence polarization; inhibition, % at 25 µM; 0.85% of 360,000 active; AID 602438;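 active = inhibition or corrected inhibition above about 18%, plus a signal ratio from 0.5 to 1.5, limit read from the data, passing the limit was not always enough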
Target sequence (O14786 whole entry, looked up): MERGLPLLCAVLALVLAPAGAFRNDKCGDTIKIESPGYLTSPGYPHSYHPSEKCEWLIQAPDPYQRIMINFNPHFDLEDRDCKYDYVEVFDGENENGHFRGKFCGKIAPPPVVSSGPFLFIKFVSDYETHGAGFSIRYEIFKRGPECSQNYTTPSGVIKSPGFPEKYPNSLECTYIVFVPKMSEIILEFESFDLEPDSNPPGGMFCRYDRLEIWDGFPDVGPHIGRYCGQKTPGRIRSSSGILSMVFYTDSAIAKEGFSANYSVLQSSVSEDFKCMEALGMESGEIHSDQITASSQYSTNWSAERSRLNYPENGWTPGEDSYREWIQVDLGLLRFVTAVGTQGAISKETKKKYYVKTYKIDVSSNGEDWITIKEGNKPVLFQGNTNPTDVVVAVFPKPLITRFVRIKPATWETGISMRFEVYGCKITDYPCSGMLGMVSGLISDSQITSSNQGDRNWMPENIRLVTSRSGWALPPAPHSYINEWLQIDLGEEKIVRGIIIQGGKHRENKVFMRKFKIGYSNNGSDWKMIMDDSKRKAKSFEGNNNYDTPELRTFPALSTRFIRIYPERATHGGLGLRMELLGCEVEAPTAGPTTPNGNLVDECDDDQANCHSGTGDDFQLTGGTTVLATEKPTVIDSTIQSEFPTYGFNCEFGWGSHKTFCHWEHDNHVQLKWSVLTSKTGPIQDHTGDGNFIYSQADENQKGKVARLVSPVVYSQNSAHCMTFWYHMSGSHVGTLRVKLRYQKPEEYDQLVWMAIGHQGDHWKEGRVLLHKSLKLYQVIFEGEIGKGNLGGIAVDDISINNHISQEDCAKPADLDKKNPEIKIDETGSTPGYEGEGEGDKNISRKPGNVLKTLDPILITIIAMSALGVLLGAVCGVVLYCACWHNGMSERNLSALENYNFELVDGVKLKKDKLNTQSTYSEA
A number is an active result; – = inactive; ? = inconclusive; · = no result shown. Sampled rows, rich in hits. Any-hit rate of the full collection: about 3%.

SMILES | Yeast superoxide | HIF activator | V-ATPase pHluor | T cruzi repl | AI-2 QS mod | NRP1-CendR mod
COC(=O)c1[nH]c2cc(C)ccc2c1NC(=O)CN1CCCc2ccccc21 | – | – | – | 59 | – | –
COCCNc1c2c(nc3c(-c4ccccc4)c(C)nn13)CCC2 | – | · | – | · | – | 28
Cc1ccc(C(c2c(C)nn(-c3ccccc3)c2N)c2c(C)nn(-c3ccccc3)c2N)cc1 | – | – | – | – | – | 30.2
CCn1c(NC(=S)Nc2ccccc2)nc2ccccc21 | – | – | – | 65.1 | – | –
CSc1ccc(C2=CC(=O)C[C@H](c3ccc(Cl)cc3)C2)cc1 | – | · | – | · | · | 28
CC1(C(=O)NS(=O)(=O)c2cccc(OC(F)F)c2)CCN1C(=O)Cc1ccccc1 (centres undefined) | · | · | · | · | · | –
COc1ccc(OC)c(C2C=C(C34CC5CC(CC(C5)C3)C4)NC(=S)N2)c1 (centres undefined) | – | – | – | 64.5 | – | –
O=C1c2cccc3cccc(c23)C(=O)C1(O)O | – | – | – | – | – | 54
O=c1cc(C(O)C[N+](=O)[O-])occ1OCc1ccccc1 (centres undefined) | – | – | – | – | – | –
COc1ccccc1CNc1ccc(N2CCCCC2)cc1 | – | – | – | 65 | – | –
Clc1ccc(-c2csc(=Nc3cccnc3)n2CCCn2ccnc2)cc1Cl | – | – | – | 57 | – | –
CC1CCCC(C)N1C(=O)COC(=O)c1ccc(F)c(S(=O)(=O)N2CCOCC2)c1 (centres undefined) | – | – | – | – | – | 23
COc1ccc(NC(=O)C2CCCCN2N)cc1OCC(C)C (centres undefined) | – | – | – | – | – | –
C[C@H]1CN([C@@H](C)CO)C(=O)CCCn2nncc2CO[C@@H]1CN(C)S(=O)(=O)c1ccc2ccccc2c1 | · | · | – | · | · | –
COc1ccc(-c2csc(N)n2)cc1 | – | – | – | – | – | 31
Cc1cccc2sc(N(CCCN(C)C)C(=O)c3cc4ccccc4oc3=O)nc12 | – | – | – | – | – | –
Cc1sc(N/N=C/C=C/c2ccccc2)nc1-c1ccccc1 | – | – | – | 55.4 | – | –
Cc1ccc(C(CNS(=O)(=O)c2ccc(Br)cc2)N2CCN(C)CC2)cc1 (centres undefined) | – | – | – | – | – | –
Cc1ccc2c(c1)NC(=O)c1cc([N+](=O)[O-])ccc1O2 | – | – | – | – | – | –
CCOc1ccc(-n2c(C)cc(C(=O)CCl)c2C)cc1 | – | – | – | 86 | – | –
C[C@@H](NC(=O)c1nc[nH]c1C(=O)N[C@@H](Cc1ccccc1)C(=O)OCc1ccccc1)c1ccccc1 | – | – | – | – | – | –
COc1ccc(N(CC(=O)Nc2ccc(OC)c(OC)c2)S(=O)(=O)c2ccccc2)cc1Cl | – | – | – | – | – | –
CCC1=C(OC(=O)N(CC)CC)N2C(=O)OC(=NCC(=O)OC)[C@]2(Cc2ccccc2)[C@H]2C1=CC[C@H]1C(=O)N(CC(=O)OC)C(=O)[C@H]12 | – | – | – | – | – | 27.3
COc1ccc2nc(C)cc(Nc3ccc(N4CCOCC4)cc3)c2c1 | – | – | – | 61 | – | –
COc1ccc(-n2cnc3cc(NS(=O)(=O)c4ccccc4)ccc32)cc1 | – | – | – | – | – | –
SMILES | Yeast superoxide | HIF activator | V-ATPase pHluor | T cruzi repl | AI-2 QS mod | NRP1-CendR mod
COc1cccc(NC(=O)COC(=O)c2c(NC(C)=O)sc(C)c2C)c1 | – | · | – | · | · | –
Oc1cccc(Nc2nc(NCC3CCCO3)c3ccccc3n2)c1 (centres undefined) | – | – | – | – | – | –
CCNc1cc2oc(=O)c(CN3CCOCC3)c(C)c2cc1C | – | · | – | · | · | 25
C=C1C(C(=O)N2CCN(C)CC2)C1C(=O)N1CCN(C)CC1 (centres undefined) | – | · | 13 | – | – | –
C=CCN(CC=C)S(=O)(=O)c1ccc(NC(=S)NC(=O)/C=C/c2ccc(C)cc2)cc1 | – | – | – | – | – | –
Cc1ccc2nc(N(CCCN(C)C)C(=O)c3cc4ccccc4oc3=O)sc2c1 | – | – | – | 60 | – | –
Cc1scc(C(=O)N/N=C/c2ccc([N+](=O)[O-])o2)c1C | – | – | – | – | -91 | –
COc1ccccc1C(=O)Nc1nnc([C@H]2C[C@H](O)[C@@H](CO)O2)s1 | · | · | · | · | · | –
Cc1nnc(SCC(=O)Nc2ccc(S(=O)(=O)N3CCCCC3)cc2)s1 | – | – | – | – | – | –
CCOCCCNC(=O)C(c1ccc(C)cc1)N(Cc1cccs1)C(=O)c1ccccc1O (centres undefined) | – | – | – | – | – | 29.3
O=C(NCCc1nc2ccccc2[nH]1)c1ccc(Cl)c([N+](=O)[O-])c1 | – | – | – | – | – | –

High-throughput results (PubChem)
